What was measured:
Format in all cases: functional
CCRF-CEM = assay: Growth inhibition of human CCRF-CEM cells after 48 hrs; settings: for CC50: read-out: LC50 (the source's name)
How it was run: (§1)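 NCI in vitro disease-oriented human tumor cell line screen. Compounds passing a one-dose primary assay (MCF-7, NCI-H460, SF-268; pass = growth of any line reduced to 32% or less) were tested on the 60-line panel over a 5-log dose range. Compounds were dissolved in DMSO, with under 1% DMSO in final dilutions, and tested in duplicate at 6×10^4 cells/ml. Cells were incubated at 37 °C in 5% CO2 for 48 h, then diluted 10-fold in saline and counted with a Coulter counter, with counts corrected for dilution. Controls held PBS/DMSO at identical dilutions. GI50 was reported per line and as subpanel/full-panel mean-graph midpoint.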

HL-60(TB) = assay: Growth inhibition of human HL-60(TB) cells after 48 hrs; settings: HL-60, 48 h; for CC50: read-out: LC50 (the source's name)
How it was run: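 NCI 60-cell-line screen over a 5-log dose range. Compounds were dissolved in DMSO, final DMSO under 1%. Duplicate wells were seeded at 6×10^4 cells/ml, with PBS/DMSO vehicle controls at identical dilutions. Cells were incubated 48 h at 37 °C in humidified 5% CO2, diluted 10-fold in saline, and counted by Coulter counter with dilution correction. GI50 read-out.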

K562 = assay: Growth inhibition of human K562 cells after 48 hrs; settings: K562, 48 h; how it was run: as §1
RPMI-8226 = assay: Growth inhibition of human RPMI8226 cells after 48 hrs; settings: RPMI-8226, 48 h; for CC50: read-out: LC50 (the source's name); how it was run: as §1
SF-539 = assay: Growth inhibition of human SF539 cells after 48 hrs; settings: SF-539, 48 h; for CC50: read-out: LC50 (the source's name); how it was run: as §1
SK-MEL-2 = assay: Growth inhibition of human SK-MEL-2 cells after 48 hrs; settings: SK-MEL-2, 48 h; how it was run: as §1
UACC-257 = assay: Growth inhibition of human UACC257 cells after 48 hrs; settings: UACC-257, 48 h; how it was run: as §1
MCF7 = assay: Growth inhibition of human MCF7 cells after 48 hrs; settings: MCF7, 48 h; for CC50: read-out: LC50 (the source's name); how it was run: as §1
T47D = assay: Growth inhibition of human T47D cells after 48 hrs; how it was run: as §1
[1] = Growth inhibition of human leukemia cells after 48 hrs; settings: Leukemia cell; how it was run: as §1
NSCLC = assay: Growth inhibition of human NSCLC cells after 48 hrs; how it was run: as §1
[2] = Growth inhibition of human Colon cancer cells after 48 hrs; settings: Cancer cell lines; how it was run: as §1
[3] = Growth inhibition of human CNS cancer cells after 48 hrs; settings: Cancer cell lines; for CC50: read-out: LC50 (the source's name); how it was run: as §1
[4] = Growth inhibition of human melanoma cells after 48 hrs; settings: Melanoma cell; how it was run: as §1
[5] = Growth inhibition of human ovarian cancer cells after 48 hrs; settings: Cancer cell lines; how it was run: as §1
[6] = Growth inhibition of human renal cancer cells after 48 hrs; settings: Cancer cell lines; for CC50: read-out: LC50 (the source's name); how it was run: as §1
[7] = Growth inhibition of human prostate cancer cells after 48 hrs; settings: Cancer cell lines; for CC50: read-out: LC50 (the source's name); how it was run: as §1
[8] = Growth inhibition of human breast cancer cells after 48 hrs; settings: Cancer cell lines; how it was run: as §1

## O=C(Nn1c(-c2cccs2)nc2ccc(I)cc2c1=O)c1ccccc1
CCRF-CEM
  GI50: 39 µM
  TGI: > 100 µM
  CC50: > 100 µM
HL-60(TB)
  GI50: 34 µM
  TGI: > 100 µM
  CC50: > 100 µM
K562
  GI50: 44 µM
  LC50 (concentration killing 50% of cells): > 100 µM
  TGI: > 100 µM
RPMI-8226
  GI50: 23 µM
  TGI: 58 µM
  CC50: > 100 µM
SF-539
  GI50: 30 µM
  TGI: > 100 µM
  CC50: > 100 µM
SK-MEL-2
  GI50: 24 µM
  LC50: > 100 µM
  TGI: 69 µM
UACC-257
  GI50: < 0.01 µM
  LC50: > 100 µM
  TGI: 31 µM
MCF7
  GI50: 23 µM
  TGI: > 100 µM
  CC50: > 100 µM
T47D
  GI50: 11 µM
  LC50: > 100 µM
  TGI: 38 µM
[1]
  GI50: 33.9 µM
  TGI: 71.5 µM
NSCLC
  GI50: 25.6 µM
  TGI: 75.3 µM
[2]
  GI50: 35.4 µM
  TGI: 90 µM
[3]
  GI50: 27.4 µM
  TGI: 85.8 µM
[4]
  GI50: 35.5 µM
  TGI: 62.1 µM
[5]
  GI50: 27.4 µM
  TGI: 74.4 µM
[6]
  GI50: 32.1 µM
  TGI: 86.7 µM
[7]
  GI50: 27.2 µM
  TGI: 73.3 µM
[8]
  GI50: 24.5 µM
  TGI: 72.5 µM

## O=C(Nc1ccc(I)cc1C(=O)Nc1ccc(O)cc1)c1cccs1
HL-60(TB)
  GI50: 8 µM
  TGI: 37 µM
  CC50: > 100 µM
K562
  GI50: 24 µM
  LC50 (concentration killing 50% of cells): > 100 µM
  TGI: > 100 µM
RPMI-8226
  GI50: 3 µM
  TGI: 18 µM
  CC50: 57 µM
SF-539
  GI50: < 0.01 µM
  TGI: 15 µM
  CC50: 62 µM
SK-MEL-2
  GI50: 16 µM
  LC50: 57 µM
  TGI: 30 µM
UACC-257
  GI50: < 0.01 µM
  LC50: > 100 µM
  TGI: 22 µM
MCF7
  GI50: 12 µM
  TGI: 33 µM
  CC50: 94 µM
T47D
  GI50: 2 µM
  LC50: 50 µM
  TGI: 11 µM
[1]
  GI50: 11.5 µM
  TGI: 60.6 µM
[1]; read-out: LC50 (the source's name)
  CC50: 91 µM
NSCLC
  GI50: 13.5 µM
  LC50 (concentration killing 50% of cells): 74.6 µM
  TGI: 33.1 µM
[2]
  GI50: 15.2 µM
  LC50: 74.6 µM
  TGI: 34.5 µM
[3]
  GI50: 12.2 µM
  TGI: 32.4 µM
  CC50: 77.6 µM
[4]
  GI50: 11.1 µM
  LC50 (lethal concentration 50%): 63.8 µM
  TGI: 26.9 µM
[5]
  GI50: 13.3 µM
  LC50: 72.5 µM
  TGI: 35.4 µM
[6]
  GI50: 13.2 µM
  TGI: 29.3 µM
  CC50: 64.1 µM
[7]
  GI50: 8.7 µM
  TGI: 21.1 µM
  CC50: 45.8 µM
[8]
  GI50: 11.9 µM
  LC50: 79.4 µM
  TGI: 36.8 µM

## NS(=O)(=O)c1ccc(CNc2nc(-c3cccs3)nc3ccc(I)cc23)cc1
CCRF-CEM
  GI50: 22 µM
  TGI: 60 µM
  CC50: > 100 µM
HL-60(TB)
  GI50: 30 µM
  TGI: > 100 µM
  CC50: > 100 µM
K562
  GI50: 37 µM
  LC50 (concentration killing 50% of cells): > 100 µM
  TGI: > 100 µM
RPMI-8226
  GI50: 19 µM
  TGI: 50 µM
  CC50: > 100 µM
SF-539
  GI50: 11 µM
  TGI: 31 µM
  CC50: 85 µM
SK-MEL-2
  GI50: 18 µM
  LC50: 61 µM
  TGI: 33 µM
UACC-257
  GI50: 14 µM
  LC50: 54 µM
  TGI: 28 µM
MCF7
  GI50: 0.6 µM
  TGI: 16 µM
  CC50: > 100 µM
T47D
  GI50: 0.2 µM
  LC50: 82 µM
  TGI: 18 µM
[1]
  GI50: 23.9 µM
  TGI: 72.3 µM
NSCLC
  GI50: 14.7 µM
  LC50 (concentration killing 50% of cells): 82.2 µM
  TGI: 37 µM
[2]
  GI50: 16.7 µM
  LC50: 66.4 µM
  TGI: 37.3 µM
[3]
  GI50: 18.2 µM
  TGI: 42.4 µM
  CC50: 89 µM
[4]
  GI50: 16 µM
  LC50 (lethal concentration 50%): 58.3 µM
  TGI: 30.5 µM
[5]
  GI50: 15.7 µM
  LC50: 89.1 µM
  TGI: 42.6 µM
[6]
  GI50: 13.6 µM
  TGI: 36.1 µM
  CC50: 88.1 µM
[7]
  GI50: 17.1 µM
  TGI: 41.8 µM
  CC50: 80.8 µM
[8]
  GI50: 12.3 µM
  LC50: 80.8 µM
  TGI: 32.1 µM
